Measurements taken from publication PMC3594512 (Bioorganic & medicinal chemistry, 2013).
Entries after “also recorded” stand apart in the source; their conditions may differ.

Experiments:
[1] = system: F-H69 (fluorescein-labeled Ψm^3ΨΨ); assay: Quantum dot; assay type: binding, E. coli; details: Qdot analysis; 1 nM F-H69, 1 nM Qdot 655, 16 h at 4 °C
Summary of the method: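 F-H69 was pre-incubated 1 h at 4 °C with anti-fluorescein Qdot 655, then with beads 16 h at 4 °C. Washes: PBS, SuperBlock, then 0.005% TX-100. Per-bead Qdot (em 655 nm) and fluorescein (em 521 nm) pixel intensities (1–255) taken at predefined exposures. Peptide-free beads served as control.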

[2] = system: F-18S RNA (human A-site rRNA); assay: TentaGel bead fluorescence assay with F-18S RNA; assay type: binding; details: peptide on TentaGel beads; fluorescence microscopy
Summary of the method: (§1)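 Peptide beads were washed free of DMF, blocked 3 h in SuperBlock (PBS, 0.05% Tween-20) and rinsed with water. About 10–12 beads were shaken with fluorescent probe for 24 h at 4 °C, with fresh probe added for repeated cycles. Beads were then water-washed and viewed by fluorescence microscopy. Peptide-free beads set background. Labelled RNAs were gel-purified (20% denaturing PAGE), stored in 10 mM HEPES pH 7.4 and renatured.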

F-TAR RNA = assay: TentaGel bead fluorescence assay with F-TAR RNA; assay type: binding; details: peptide on TentaGel beads, fluorescence microscopy
[3] = TentaGel bead control with free fluorescein; assay type: binding; details: peptide on TentaGel beads; fluorescence microscopy
Summary of the method: as §1

H69 RNA = details: relative to NQVANHQ-NH2 (1:1), ref [15b]; cited from earlier work
human H69 = details: relative to NQVANHQ-NH2; due to non-specific binding, ref [15b]; cited from earlier work

Substance | bead intensity compared with STYTSVS beads [1] | on-bead interaction with F-18S RNA [2] | on-bead interaction with F-TAR RNA (F-TAR RNA) | on-bead interaction with free fluorescein [3] | on-bead interaction with F-TAR RNA (F-TAR RNA; listed as STYSTVS) | stoichiometry with H69 (H69 RNA) | selectivity with human H69 (human H69)
NQVANHQ | higher than STYTSVS beads | did not show any interaction; also recorded: do not show any fluorescence | did not show any interaction; also recorded: do not show any fluorescence | do not show any fluorescence | – | – | –
STYTSVS | – | do not show any fluorescence | with the exception those containing STYTSVS and F-TAR RNA | do not show any fluorescence | showed interaction | – | –
neomycin | – | – | – | – | – | higher stoichiometries | lower selectivity with human H69
